Consider four molecules from PMC12699372 (RSC Advances, 2025).

Type in all cases: cell-based
The subject of one assay is HT-29 cells. The assay can be described thus: CCK-8 anti-proliferation assay, HT-29. The following applies: Homo sapiens, HT-29, 72 h, read-out: IC50 HT-29, HT-29 cells, 72 h, CCK-8. Background: Tetrazolium dyes change colour on reduction, which living cells bring about.
Another assay has as its system HCT-15 cells. Description: CCK-8 anti-proliferation assay, HCT-15. The following applies: Homo sapiens, HCT-15, 72 h, read-out: IC50 HCT-15, HCT-15 cells, 72 h, CCK-8. The essentials: (§1)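 HCT-116 and HCT-15 were grown in McCoy's 5A, and NCM-460 in RPMI 1640, each with 10% FBS and 1% penicillin-streptomycin at 37 °C, 5% CO2. Cells were seeded at 4 × 10^3 per well overnight, then exposed to graded concentrations of test compound for 72 h. Medium was replaced with fresh medium containing 10% CCK-8; A450 was read after 1 h at 37 °C. […] At least three independent experiments.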

A further assay has as its system HCT-116 cells. Description: CCK-8 anti-proliferation assay, HCT-116. The note with it: Homo sapiens, HCT-116, 72 h, read-out: IC50 HCT-116, HCT-116 cells, 72 h, CCK-8. The procedure, abridged:
as §1

A further assay has as its system NCM-460 cells. Description: CCK-8 cytotoxicity, normal colon cell line NCM-460. The note with it: Homo sapiens, NCM460, 72 h, read-out: IC50 NCM-460, normal human colon cell line NCM-460, 72 h, CCK-8. The essentials:
as §1

Turning to `CC1(C)C[C@H]2[C@H]1CC[C@]1(C)CCC[C@@]2(n2cc(C(=O)NC3CCNCC3)nn2)C1` [NC-18], the IC50 (in general, the concentration needed to halve the response being measured) in the assay with HT-29 cells is 3.17 ± 0.24 µM; in the assay with HCT-15 cells, 14.9 ± 0.98 µM; in the assay with HCT-116 cells it was 14.7 ± 1.79 µM; in the assay on NCM-460 cells it was 18.6 ± 4.58 µM.

In the case of `O=c1[nH]cc(F)c(=O)[nH]1` [5-FU, 5-fluorouracil, reference compound], the IC50 was found to be 3.63 ± 0.611 µM in the assay with HT-29 cells, 13.3 ± 2.01 µM in the assay with HCT-15 cells, 1.38 ± 0.21 µM in the assay with HCT-116 cells and 3.94 ± 1.41 µM in the assay with NCM-460 cells.

As for `CC1(C)C[C@H]2[C@H]1CC[C@]1(C)CCC[C@@]2(n2cc(C(=O)N3CCNCC3)nn2)C1` [NC-16], the IC50 in the assay with HT-29 cells stood at 4.02 ± 0.14 µM; with HCT-15 cells, 11.7 ± 0.85 µM; in the assay on HCT-116 cells it was 17.9 ± 1.01 µM; with NCM-460 cells, 26.1 ± 3.1 µM.

As to `CC1(C)C[C@H]2[C@H]1CC[C@]1(C)CCC[C@@]2(n2cc(C(=O)NCCN)nn2)C1` [NC-14], the IC50 with HT-29 cells was determined as 45.9 ± 11.1 µM.
